Laboratory results taken from ChEMBL document CHEMBL4402601, “Discovery of a Silicon-Containing Pan-Genotype Hepatitis C Virus NS5A Inhibitor” (J Med Chem, 2020).

Key:
[1] = Drug distribution in rat plasma at 10 mg/kg, po incubated for 0.5 hrs by UPLC-MS/MS analysis; type: ADME, organism-based
Method in brief: (§1)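 Oral dosing in mice and rats; compound measured in plasma and liver by UPLC-MS/MS at each time point, n = 3 (mean ± SD). LPR is mean liver concentration divided by mean plasma concentration.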

[2] = Drug distribution in mouse liver at 10 mg/kg, po incubated for 24 hrs by UPLC-MS/MS analysis; type: ADME, organism-based; settings: read-out: Drug uptake; method in brief: as §1
[3] = Ratio of drug distribution in mouse liver to drug distribution in mouse plasma measured after 3 hrs by UPLC-MS/MS analysis; type: ADME, cell-free; method in brief: as §1
[4] = Toxicity in mouse assessed as abnormality on organs at 300 mg/kg, po administered for 14 days and measured on day 14; type: organism-based; settings: in vivo, 336 h
Method in brief: (§2)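 Mice randomised after acclimation into two groups of 5 males and 5 females. Compound at 300 mg/kg or vehicle alone given once daily by oral gavage for 14 days. Clinical signs observed daily. Body weight and food intake recorded on day 1, then twice weekly. Animals killed after the 14th dose.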

[5] = Half life in mouse at 2 mg/kg, iv by UPLC-MS/MS analysis; type: ADME, organism-based; settings: in vivo
Method in brief: (§3)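 Overnight-fasted mice dosed iv once at 2 mg/kg. Vehicle was 2:2:96 (v/v) alcohol : Tween 80 : glucose injection diluted 2.5 times with 10% glucose injection. Plasma concentration measured by UPLC-MS/MS.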

[6] = test system: Hepatitis C virus; test: Resistance index, ratio of EC50 for Hepatitis C virus subtype 1b Con1 subgenomic replicon expressing NS5A Y93H mutant infected in human HuH7 cells to EC50 for Hepatitis C virus subtype 1b Con1 subgenomic replicon expressing NS5A infected in human HuH7 cells; type: functional, Hepacivirus hominis
[7] = Ratio of drug distribution in mouse liver to drug distribution in mouse plasma measured after 24 hrs by UPLC-MS/MS analysis; type: ADME, cell-free; method in brief: as §1
[8] = test system: Hepatitis C virus; test: Antiviral activity against Hepatitis C virus subtype 4a subgenomic replicon expressing NS5A infected in human HuH7 cells assessed as reduction in viral replication incubated for 3 days by luciferase reporter gene assay; type: functional, organism-based, Hepacivirus hominis; settings: Huh-7, 72 h
[9] = test system: Hepatitis C virus; test: Antiviral activity against Hepatitis C virus subtype 1b Con1 replicon expressing NS5A L31V mutant infected in human HuH7 cells assessed as reduction in viral replication incubated for 3 days by luciferase reporter gene assay; type: functional, organism-based, Hepacivirus hominis; settings: subtype 1b Con1, Huh-7, 72 h
Method in brief: (§4)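 NS5A resistance-associated variants introduced into GT1a-H77 or GT1b-Con1 replicons. In transient assays, each variant replicon was electroporated into a Huh-7-derived cell line. Inhibition measured as drop in luciferase signal. Percent inhibition computed per concentration; EC50 from 4-parameter logistic nonlinear fit. Fold resistance is variant EC50 relative to the matching reference replicon.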

[10] = test system: Hepatitis C virus; test: Resistance index, ratio of EC50 for Hepatitis C virus subtype 1b Con1 subgenomic replicon expressing NS5A P32L mutant infected in human HuH7 cells to EC50 for Hepatitis C virus subtype 1b Con1 subgenomic replicon expressing NS5A infected in human HuH7 cells; type: functional, Hepacivirus hominis
[11] = Cmax in dog at 5 mg/kg, po by UPLC-MS/MS analysis; type: ADME, organism-based, Canis lupus familiaris; parameters: dose 5 mg/kg, route oral; settings: in vivo
[12] = Drug distribution in mouse plasma at 10 mg/kg, po incubated for 3 hrs by UPLC-MS/MS analysis; type: ADME, organism-based; method in brief: as §1
[13] = Toxicity in mouse assessed as effect on hepatological parameters at 300 mg/kg, po administered for 14 days and measured on day 14; type: organism-based; settings: in vivo, 336 h; method in brief: as §2
[14] = Half life in mouse at 10 mg/kg, po by UPLC-MS/MS analysis; type: ADME, organism-based; settings: in vivo
Method in brief: (§5)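 Overnight-fasted mice given a single 10 mg/kg oral dose in 2:2:96 (v/v) alcohol : Tween 80 : glucose injection. Plasma levels by UPLC-MS/MS. Bioavailability derived against a 2 mg/kg iv arm using the same formulation diluted 2.5 times with 10% glucose injection.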

[15] = AUClast in mouse at 10 mg/kg, po by UPLC-MS/MS analysis; type: ADME, organism-based; settings: in vivo; method in brief: as §5
[16] = Ratio of drug distribution in mouse liver to drug distribution in mouse plasma measured after 0.5 hrs by UPLC-MS/MS analysis; type: ADME, cell-free; method in brief: as §1
[17] = test system: Hepatitis C virus; test: Resistance index, ratio of EC50 for Hepatitis C virus subtype 1a H77 subgenomic replicon expressing NS5A Q30E mutant infected in human HuH7 cells to EC50 for Hepatitis C virus subtype 1a H77 subgenomic replicon expressing NS5A infected in human HuH7 cells; type: functional, Hepacivirus hominis
[18] = AUClast in mouse at 2 mg/kg, iv by UPLC-MS/MS analysis; type: ADME, organism-based; settings: in vivo; method in brief: as §3
[19] = Ratio of drug distribution in rat liver to drug distribution in rat plasma measured after 0.5 hrs by UPLC-MS/MS analysis; type: ADME, cell-free; method in brief: as §1
[20] = Metabolic stability in human liver microsomes assessed as compound remaining at 1 uM incubated for 60 mins by UPLC-MS/MS analysis; type: ADME, Microsome; settings: read-out: Stability
Method in brief: (§6)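 Pooled mouse, rat or human liver microsomes (0.5 mg/mL) with 1 μM compound, 1 mM NADPH, 5 mM MgCl₂ and 100 mM potassium phosphate pH 7.4. Pre-incubated 5 min at 37 °C, started with NADPH, then run 60 min at 37 °C. Quenched with ice-cold acetonitrile containing internal standard; parent remaining measured by UPLC-MS/MS.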

[21] = Metabolic stability in rat liver microsomes assessed as compound remaining at 1 uM incubated for 60 mins by UPLC-MS/MS analysis; type: ADME, Microsome; settings: read-out: Stability; method in brief: as §6
[22] = Drug distribution in rat plasma at 10 mg/kg, po incubated for 3 hrs by UPLC-MS/MS analysis; type: ADME, organism-based; method in brief: as §1
[23] = AUC (0 to infinity) in dog at 5 mg/kg, po by UPLC-MS/MS analysis; type: ADME, organism-based, Canis lupus familiaris; parameters: dose 5 mg/kg, route oral, time infinity; settings: in vivo
[24] = test system: Hepatitis C virus; test: Antiviral activity against Hepatitis C virus subtype 5a subgenomic replicon expressing NS5A infected in human HuH7 cells assessed as reduction in viral replication incubated for 3 days by luciferase reporter gene assay; type: functional, organism-based, Hepacivirus hominis; settings: Huh-7, 72 h
[25] = Clearance in mouse plasma at 2 mg/kg, iv by UPLC-MS/MS analysis; type: ADME, organism-based; method in brief: as §3
[26] = Drug distribution in rat liver at 10 mg/kg, po incubated for 3 hrs by UPLC-MS/MS analysis; type: ADME, organism-based; settings: read-out: Drug uptake; method in brief: as §1
[27] = test system: Hepatitis C virus; test: Antiviral activity against Hepatitis C virus subtype 1a H77 subgenomic replicon expressing NS5A infected in human HuH7 cells assessed as reduction in viral replication incubated for 3 days by luciferase reporter gene assay; type: functional, organism-based, Hepacivirus hominis; settings: subtype 1a H77, Huh-7, 72 h
Method in brief: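 HCV replicon cell assay; inhibition of replication read as decrease in luciferase signal. Percent inhibition computed at each compound concentration; EC50 (pM) from nonlinear regression fit to a 4-parameter logistic equation. Values are means of triplicate wells, with each experiment run at least twice.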

[28] = test system: Hepatitis C virus; test: Resistance index, ratio of EC50 for Hepatitis C virus subtype 1a H77 subgenomic replicon expressing NS5A Y93H mutant infected in human HuH7 cells to EC50 for Hepatitis C virus subtype 1a H77 subgenomic replicon expressing NS5A infected in human HuH7 cells; type: functional, Hepacivirus hominis
[29] = Half life in dog at 5 mg/kg, po by UPLC-MS/MS analysis; type: ADME, organism-based, Canis lupus familiaris; settings: in vivo
[30] = test system: Hepatitis C virus; test: Antiviral activity against Hepatitis C virus subtype 1b Con1 replicon expressing NS5A L31W mutant infected in human HuH7 cells assessed as reduction in viral replication incubated for 3 days by luciferase reporter gene assay; type: functional, organism-based, Hepacivirus hominis; settings: subtype 1b Con1, Huh-7, 72 h; method in brief: as §4

Question: For `COC(=O)N[C@H](C(=O)N1CCC[C@H]1C(=O)Nc1ccc([C@@H]2CC[C@@H](c3ccc(NC(=O)[C@@H]4CCCN4C(=O)[C@@H](NC(=O)OC)[C@@H](C)OC)cc3)N2c2cc(F)c(N3CC[Si](C)(C)CC3)c(F)c2)cc1)[C@@H](C)OC`, which concentration at 0.5 h [1] is on record?
Answer: 40.9 ng/mL

Question: And the concentration at 24 h [2]?
Answer: 625 ng/g

Question: And the Kp at 3 h [3]?
Answer: 24.6

Question: And the Activity [4]?
Answer: Non-Toxic

Question: What about the half-life [5] of the same molecule?
Answer: 12.2 h

Question: What about the “Ratio EC50” value [6] of the same molecule?
Answer: 12.2

Question: And the Kp at 24 h [7]?
Answer: 17.9

Question: What about the EC50 [8] of the same molecule?
Answer: 0.33 pM

Question: What about the EC50 [9] of the same molecule?
Answer: 3.81 pM

Question: And the “Ratio EC50” value [10]?
Answer: 1

Question: What about the Cmax [11] of the same molecule?
Answer: 395 ng/mL

Question: What about the concentration at 3 h [12] of the same molecule?
Answer: 308 ng/mL

Question: What about the Activity [13] of the same molecule?
Answer: Non-Toxic

Question: What about the half-life [14] of the same molecule?
Answer: 8 h

Question: What about the AUClast [15] of the same molecule?
Answer: 6446 ng/hr.ml

Question: What about the Kp at 0.5 h [16] of the same molecule?
Answer: 8.8

Question: What about the “Ratio EC50” value [17] of the same molecule?
Answer: 175

Question: And the AUClast [18]?
Answer: 17863 ng/hr.ml

Question: And the Kp at 0.5 h [19]?
Answer: 2.7

Question: What about the remaining at 1 h, 1 µM [20] of the same molecule?
Answer: 80.9%

Question: What about the remaining at 1 h, 1 µM [21] of the same molecule?
Answer: 76.3%

Question: What about the concentration at 3 h [22] of the same molecule?
Answer: 45.2 ng/mL

Question: And the AUC [23]?
Answer: 10100 ng·h/mL

Question: And the EC50 [24]?
Answer: 1.6 pM

Question: What about the clearance [25] of the same molecule?
Answer: 1.67 mL/min/kg

Question: And the concentration at 3 h [26]?
Answer: 1110 ng/g

Question: What about the EC50 [27] of the same molecule?
Answer: 1.2 pM

Question: What about the “Ratio EC50” value [28] of the same molecule?
Answer: >833

Question: What about the half-life [29] of the same molecule?
Answer: 21.2 h

Question: What about the EC50 [30] of the same molecule?
Answer: 19.1 pM
